From ChEMBL document CHEMBL1153191, “Triazole oxytocin antagonists: Identification of an aryloxyazetidine replacement for a biaryl substituent” (Bioorg Med Chem Lett, 2010)
In brackets after ≈: the same amount, converted by molar mass.

Key:
Rattus norvegicus [1] = assay: Volume of distribution in rat at 0.5 mg/kg, po; type: ADME, organism-based; set-up: dose 0.5 mg/kg, route oral; conditions: in vivo
Vasopressin V2 receptor = Vasopressin V2 receptor (Homo sapiens, UniProt P30518); assay: Antagonist activity at human cloned vasopressin V2 receptor by cell based beta lactamase assay; type: functional
Vasopressin V1a receptor = Vasopressin V1a receptor (Homo sapiens, UniProt P37288); assay: Antagonist activity at human cloned vasopressin V1a receptor by cell based beta lactamase assay; type: functional
Liver microsomes = assay: Intrinsic clearance in human liver microsomes; type: ADME, Microsome
Oxytocin receptor = target: T1, Oxytocin receptor (Homo sapiens, UniProt P30559); assay: Antagonist activity at human cloned oxytocin receptor by cell based beta lactamase assay; type: functional
T1 sequence (P30559 whole entry): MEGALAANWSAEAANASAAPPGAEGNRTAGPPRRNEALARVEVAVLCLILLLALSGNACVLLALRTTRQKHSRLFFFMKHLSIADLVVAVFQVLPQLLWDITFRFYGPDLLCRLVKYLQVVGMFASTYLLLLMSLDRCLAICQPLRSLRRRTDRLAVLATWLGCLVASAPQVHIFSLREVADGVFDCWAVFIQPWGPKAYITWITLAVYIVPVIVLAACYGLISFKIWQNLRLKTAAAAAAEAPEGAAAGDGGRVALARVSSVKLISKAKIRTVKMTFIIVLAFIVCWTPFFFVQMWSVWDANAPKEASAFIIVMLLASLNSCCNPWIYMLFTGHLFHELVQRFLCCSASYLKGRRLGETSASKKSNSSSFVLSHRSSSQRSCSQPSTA

[2] = target: Growth hormone secretagogue receptor type 1 (Homo sapiens, UniProt Q92847); assay: Binding affinity to ghrelin receptor
Rattus norvegicus [3] = assay: Volume of distribution in rat at 2 mg/kg, po; type: ADME, organism-based; set-up: dose 2 mg/kg, route oral; conditions: in vivo
In short: (§1)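 Pharmacokinetic parameters from oral dosing of a suspension of fully crystalline material, at 2 mg/Kg in rat and 0.2 mg/Kg in dog.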

[4] = Oral bioavailability in rat at 2 mg/kg; type: ADME, organism-based; conditions: in vivo
In short: (§2)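 Oral bioavailability from oral dosing of a suspension of fully crystalline material, at 2 mg/Kg in rat and 0.2 mg/Kg in dog, calculated by comparison with iv pharmacokinetic data.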

[5] = Clearance in dog at 0.2 mg/kg, po; type: ADME, organism-based, Canis lupus familiaris; set-up: dose 0.2 mg/kg, route oral; conditions: in vivo; in short: as §1
Canis familiaris = assay: Volume of distribution in dog at 0.2 mg/kg, po; type: ADME, organism-based, Canis lupus familiaris; set-up: dose 0.2 mg/kg, route oral; conditions: in vivo; in short: as §1
[6] = Half life in dog at 0.2 mg/kg, po; type: ADME, organism-based, Canis lupus familiaris; set-up: dose 0.2 mg/kg, route oral; conditions: in vivo; in short: as §1
[7] = Aqueous solubility at pH 7.5; type: physicochemical; conditions: buffer
In short: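 Aqueous solubility was measured on fully crystalline material at pH 7.5.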

[8] = Clearance in rat at 2 mg/kg, po; type: ADME, organism-based; set-up: dose 2 mg/kg, route oral; conditions: in vivo; in short: as §1
[9] = target: Kappa-type opioid receptor (Homo sapiens, UniProt P41145); assay: Binding affinity to kappa opioid receptor
[10] = Oral bioavailability in dog at 0.2 mg/kg, po; type: ADME, organism-based, Canis lupus familiaris; conditions: in vivo; in short: as §2
Substance-P receptor = Substance-P receptor (Homo sapiens, UniProt P25103); assay: Binding affinity to NK1 receptor
[11] = Half life in rat at 2 mg/kg, po; type: ADME, organism-based; set-up: dose 2 mg/kg, route oral; conditions: in vivo; in short: as §1

Vasopressin V2 receptor, sequence (P30518 whole entry): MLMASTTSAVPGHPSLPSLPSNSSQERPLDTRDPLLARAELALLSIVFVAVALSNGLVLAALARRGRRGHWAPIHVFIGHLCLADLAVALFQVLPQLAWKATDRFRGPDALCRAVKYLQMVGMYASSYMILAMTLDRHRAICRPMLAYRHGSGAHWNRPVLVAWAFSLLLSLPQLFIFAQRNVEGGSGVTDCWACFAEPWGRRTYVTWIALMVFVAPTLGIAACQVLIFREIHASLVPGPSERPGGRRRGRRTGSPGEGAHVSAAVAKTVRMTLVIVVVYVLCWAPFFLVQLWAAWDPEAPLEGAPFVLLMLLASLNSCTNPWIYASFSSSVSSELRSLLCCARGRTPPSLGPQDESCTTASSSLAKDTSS
Vasopressin V1a receptor, sequence (P37288 whole entry): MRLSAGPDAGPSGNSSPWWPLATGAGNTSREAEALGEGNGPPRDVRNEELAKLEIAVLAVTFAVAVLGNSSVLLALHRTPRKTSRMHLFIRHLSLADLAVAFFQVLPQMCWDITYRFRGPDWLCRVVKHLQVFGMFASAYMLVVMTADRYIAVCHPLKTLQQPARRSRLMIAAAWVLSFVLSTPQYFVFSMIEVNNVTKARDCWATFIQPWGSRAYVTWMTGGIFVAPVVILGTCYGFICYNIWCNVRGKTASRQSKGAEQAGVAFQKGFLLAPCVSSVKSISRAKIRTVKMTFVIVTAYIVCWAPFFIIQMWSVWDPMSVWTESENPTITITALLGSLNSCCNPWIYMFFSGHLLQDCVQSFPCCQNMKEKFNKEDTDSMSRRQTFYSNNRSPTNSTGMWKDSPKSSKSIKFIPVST
Kappa-type opioid receptor, sequence (P41145 whole entry): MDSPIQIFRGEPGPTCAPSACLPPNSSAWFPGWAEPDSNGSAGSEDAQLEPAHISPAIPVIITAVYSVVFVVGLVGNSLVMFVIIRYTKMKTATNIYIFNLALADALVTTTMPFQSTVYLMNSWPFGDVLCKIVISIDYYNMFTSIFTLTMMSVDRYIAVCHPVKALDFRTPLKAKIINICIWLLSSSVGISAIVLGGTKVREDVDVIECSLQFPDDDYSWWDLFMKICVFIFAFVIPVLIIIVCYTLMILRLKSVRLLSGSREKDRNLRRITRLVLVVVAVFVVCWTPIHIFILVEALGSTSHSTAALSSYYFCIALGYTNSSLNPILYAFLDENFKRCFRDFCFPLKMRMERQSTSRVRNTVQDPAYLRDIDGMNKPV
Substance-P receptor, sequence (P25103 whole entry): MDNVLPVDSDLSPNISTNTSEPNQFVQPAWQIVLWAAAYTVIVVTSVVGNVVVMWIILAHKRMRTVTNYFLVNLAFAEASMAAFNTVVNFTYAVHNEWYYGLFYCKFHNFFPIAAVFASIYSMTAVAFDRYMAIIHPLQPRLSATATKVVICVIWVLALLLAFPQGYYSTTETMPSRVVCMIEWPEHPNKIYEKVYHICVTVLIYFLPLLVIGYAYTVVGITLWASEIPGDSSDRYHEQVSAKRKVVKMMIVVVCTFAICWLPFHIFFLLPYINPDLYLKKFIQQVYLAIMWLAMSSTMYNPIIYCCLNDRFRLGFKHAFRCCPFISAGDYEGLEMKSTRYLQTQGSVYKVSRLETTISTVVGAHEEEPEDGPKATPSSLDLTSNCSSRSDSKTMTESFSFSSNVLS
Growth hormone secretagogue receptor type 1, sequence (Q92847 whole entry): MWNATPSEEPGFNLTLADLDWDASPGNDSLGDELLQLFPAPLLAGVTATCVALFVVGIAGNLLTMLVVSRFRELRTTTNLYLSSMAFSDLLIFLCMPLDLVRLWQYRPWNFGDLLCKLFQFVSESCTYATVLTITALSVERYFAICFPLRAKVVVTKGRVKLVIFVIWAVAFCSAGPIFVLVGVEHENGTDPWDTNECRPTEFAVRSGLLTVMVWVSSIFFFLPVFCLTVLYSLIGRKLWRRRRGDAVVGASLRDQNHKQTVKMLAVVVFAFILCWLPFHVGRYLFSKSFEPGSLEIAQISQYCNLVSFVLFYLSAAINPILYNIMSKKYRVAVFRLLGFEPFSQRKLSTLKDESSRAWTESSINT

Compound `COc1ccc(-n2c(C)nnc2-c2cnc(-c3ccc(F)cc3C)cn2)cn1` has a Vd (Rattus norvegicus [1]) of 4.4 L/kg and a Ki (Vasopressin V2 receptor) greater than 10000 nM.

Work on `COCc1nnc(N2CC[C@@H](Oc3ccc(F)cc3C)C2)n1-c1ccc(OC)nc1` yielded a Ki (Vasopressin V1a receptor) of 586 nM, a clearance (Liver microsomes) greater than 440 µL/min/mg and a Ki (Vasopressin V2 receptor) greater than 10000 nM. For the same compound, the Ki (Oxytocin receptor) was 17.9 nM.

For `COCc1nnc(N2CC[C@@H](Oc3cc(F)cc(F)c3C)C2)n1-c1ccc(OC)nc1`, the Ki (Vasopressin V1a receptor) was 1000 nM, the clearance (Liver microsomes) was 107 µL/min/mg and the Ki (Vasopressin V2 receptor) was greater than 10000 nM. It also gave a Ki (Oxytocin receptor) of 5.8 nM.

Compound `COc1ccc(-n2c(C)nnc2N2CCC(Oc3ccccc3)CC2)cn1` has a Ki (Vasopressin V1a receptor) of 127 nM, a Ki (Vasopressin V2 receptor) greater than 10000 nM and a Ki (Oxytocin receptor) of 114 nM.

With `COc1ccc(-n2c(C)nnc2N2CC[C@@H](Oc3ccccc3C)C2)cn1` the Ki (Vasopressin V1a receptor) was 734 nM, the clearance (Liver microsomes) was 32 µL/min/mg and the Ki (Vasopressin V2 receptor) was greater than 10000 nM. It also gave a Ki (Oxytocin receptor) of 35.9 nM.

For `COc1ccc(-n2c(C)nnc2N2CC(Oc3cc(F)ccc3C)C2)cn1`, the Ki (Vasopressin V1a receptor) was 1680 nM, the Ki (Vasopressin V2 receptor) was 2770 nM and the Ki (Oxytocin receptor) was 40 nM.

`COc1ccc(-n2c(C)nnc2N2CCC(Oc3ccccc3C)CC2)cn1` gave a Ki (Vasopressin V1a receptor) of 21.6 nM, a Ki (Vasopressin V2 receptor) greater than 10000 nM and a Ki (Oxytocin receptor) of 5.4 nM.

Compound `COc1ccc(-n2c(C)nnc2N2CCC(Oc3cc(F)cc(F)c3C)CC2)cn1` has a Ki (Vasopressin V1a receptor) of 175 nM, a Ki (Vasopressin V2 receptor) greater than 10000 nM and a Ki (Oxytocin receptor) of 0.4 nM.

For `COCc1nnc(N2CCC(Oc3ccccc3C)CC2)n1-c1ccc(OC)nc1`, the Ki (Vasopressin V1a receptor) was 24.4 nM, the Ki (Vasopressin V2 receptor) was greater than 10000 nM and the Ki (Oxytocin receptor) was 2.2 nM.

Work on `COc1ccc(-n2c(C)nnc2N2CCC(Oc3cccc(F)c3C)CC2)cn1` yielded a clearance (Liver microsomes) of 24 µL/min/mg, a Ki (Vasopressin V2 receptor) greater than 10000 nM and a Ki (Oxytocin receptor) of 2.6 nM.

Work on `COc1ccc(-n2c(C)nnc2N2CC[C@@H](Oc3ccc(F)cc3C)C2)cn1` yielded a Ki (Vasopressin V1a receptor) of 941 nM, a clearance (Liver microsomes) of 95 µL/min/mg and a Ki (Vasopressin V2 receptor) greater than 10000 nM. It also gave a Ki (Oxytocin receptor) of 31.8 nM.

Compound `COc1ccc(-n2c(C)nnc2N2CC(Oc3ccccc3Cl)C2)cn1` has a Ki (Vasopressin V1a receptor) of 1940 nM, a Ki (Vasopressin V2 receptor) greater than 10000 nM and a Ki (Oxytocin receptor) of 55.1 nM.

Work on `COc1ccc(-n2c(C)nnc2N2CC(Oc3ccccc3)C2)cn1` yielded a Ki (Vasopressin V1a receptor) greater than 10000 nM, a clearance (Liver microsomes) of less than 7 µL/min/mg and a Ki (Vasopressin V2 receptor) greater than 10000 nM. It also gave a Ki (Oxytocin receptor) of 304 nM.

Work on `COc1ccc(-n2c(C)nnc2N2CC(Oc3ccc(F)cc3C)C2)cn1` yielded a Ki (Vasopressin V1a receptor) of 608 nM, a Ki (Vasopressin V2 receptor) greater than 10000 nM and a Ki (Oxytocin receptor) of 17.5 nM.

`COCc1nnc(N2CC[C@H](Oc3ccccc3C)C2)n1-c1ccc(OC)nc1` gave a Ki (Vasopressin V1a receptor) of 522 nM, a Ki (Vasopressin V2 receptor) greater than 10000 nM and a Ki (Oxytocin receptor) of 207 nM.

`COCc1nnc(N2CC(Oc3ccc(F)cc3C)C2)n1-c1ccc(OC)nc1` showed a Ki (Vasopressin V1a receptor) of 719 nM, a Ki (Vasopressin V2 receptor) of 1190 nM and a Ki (Oxytocin receptor) of 18.4 nM.

For `COc1ccc(-n2c(C)nnc2N2CCC(Oc3ccc(F)cc3C)CC2)cn1`, the Ki (Vasopressin V1a receptor) was 111 nM, the clearance (Liver microsomes) was 23 µL/min/mg and the Ki (Vasopressin V2 receptor) was greater than 10000 nM.

`COCc1nnc(N2CC(Oc3ccccc3Cl)C2)n1-c1ccc(OC)nc1` gave a Ki (Vasopressin V1a receptor) of 1340 nM, a clearance (Liver microsomes) of 21 µL/min/mg and a Ki (Vasopressin V2 receptor) greater than 10000 nM. For the same compound, the Ki (Oxytocin receptor) was 32.5 nM.

With `COc1ccc(-n2c(C)nnc2N2CC(Oc3ccc(F)cc3Cl)C2)cn1` the Ki (Vasopressin V1a receptor) was 2430 nM, the clearance (Liver microsomes) was 22 µL/min/mg and the Ki (Vasopressin V2 receptor) was greater than 10000 nM. For the same compound, the Ki (Oxytocin receptor) was 28.4 nM.

In the case of `COc1ccc(-n2c(C)nnc2N2CC[C@@H](Oc3ccccc3)C2)cn1`, the Ki (Vasopressin V1a receptor) is reported as 1840 nM, the Ki (Vasopressin V2 receptor) is reported as greater than 10000 nM and the Ki (Oxytocin receptor) is reported as 170 nM.

Work on `COCc1nnc(N2CC(Oc3ccc(F)cc3Cl)C2)n1-c1ccc(OC)nc1` yielded a Ki [2] of 4400 nM, a Ki (Vasopressin V1a receptor) of 1120 nM and a Vd (Rattus norvegicus [3]) of 2.5 L/kg. It also gave a bioavailability [4] of 62%, a CL/F [5] of 8 mL/min/kg and a Vd (Canis familiaris) of 1.3 L/kg. It also gave a clearance (Liver microsomes) of 10 µL/min/mg, a half-life [6] of 1.9 h and a solubility [7] of 59 µg/mL (≈ 141 µM). It also gave a Ki (Vasopressin V2 receptor) greater than 10000 nM, a Ki (Oxytocin receptor) of 9.5 nM and a CL/F [8] of 36 mL/min/kg. The Ki [9] was 3000 nM, the bioavailability [10] was 81% and the Ki (Substance-P receptor) was 6500 nM. For the same compound, the half-life [11] was 0.9 h.

`COCc1nnc(N2CC[C@@H](Oc3ccccc3C)C2)n1-c1ccc(OC)nc1` showed a Ki (Vasopressin V1a receptor) of 255 nM, a Ki (Vasopressin V2 receptor) greater than 10000 nM and a Ki (Oxytocin receptor) of 28.5 nM.
